Screens (PubChem BioAssay)
SENP1 inh – human SENP1 catalytic domain inhibitors, primary screen, biochemical, FRET, uHTS. Sentrin-specific protease 1 (Homo sapiens), Q9P0U3. recombinant SENP1 catalytic domain, CyPet-SUMO1-YPet FRET cleavage. inhibition, % at 10 µM. 0.21% of 360,000 active. AID 624204, 2012;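 active = inhibition at least 30% at 10 µM, raw YFP signal under a set limit, fluorescence ratio 0.5 to 1.5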;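 note: 0% = enzyme with DMSO and 100% = no enzyme wells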
Target sequence (Q9P0U3 419-644 limits assumed): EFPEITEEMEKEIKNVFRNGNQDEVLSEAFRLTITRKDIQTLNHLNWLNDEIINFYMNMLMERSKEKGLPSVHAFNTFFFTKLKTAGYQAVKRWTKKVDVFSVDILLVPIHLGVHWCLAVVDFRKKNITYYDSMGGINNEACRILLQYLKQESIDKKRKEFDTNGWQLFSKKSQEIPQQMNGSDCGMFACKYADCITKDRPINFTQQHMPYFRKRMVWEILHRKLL
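Compound: 10 µM single point, 0.5% DMSO; Test system: hSENP1 catalytic domain, recombinant; Timing: 50 min reaction at room temperature; Technique: FRET, CFP and YFP emission; Control set: no-enzyme wells low, DMSO-plus-enzyme wells high control.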
NR3A LBD binder – binders of NR3A ligand-binding domain, primary screen, biophysical, differential scanning fluorimetry, uHTS | Glutamate receptor ionotropic, NMDA 3A (GRIN3A) ligand-binding domain | NR3A LBD differential scanning fluorimetry, Tm shift; 0% = protein alone, 100% = glycine-bound protein | Tm shift relative to glycine control, % at 25 µM | 2.5% of 340,000 active;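 active = melting temperature shift of at least 10% of the positive control shift, at one fixed dose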
EBI2 block – EBI2 receptor antagonists, beta-arrestin recruitment, primary screen, cell-based, luminescence, 7a,25-OHC stimulation, uHTS | G-protein coupled receptor 183 (Homo sapiens), P32249 | 7a,25-OHC stimulated | inhibition, % at 5 µM | 0.81% of 360,000 active | AID 651636, 2012; in the data active = inhibition above about 38%;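 note: enzyme fragment complementation signal reports receptor beta-arrestin coupling in cells; 0% = agonist plus DMSO wells and 100% = wells without agonist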
Target sequence (P32249 whole entry, looked up, the tested form may be a part): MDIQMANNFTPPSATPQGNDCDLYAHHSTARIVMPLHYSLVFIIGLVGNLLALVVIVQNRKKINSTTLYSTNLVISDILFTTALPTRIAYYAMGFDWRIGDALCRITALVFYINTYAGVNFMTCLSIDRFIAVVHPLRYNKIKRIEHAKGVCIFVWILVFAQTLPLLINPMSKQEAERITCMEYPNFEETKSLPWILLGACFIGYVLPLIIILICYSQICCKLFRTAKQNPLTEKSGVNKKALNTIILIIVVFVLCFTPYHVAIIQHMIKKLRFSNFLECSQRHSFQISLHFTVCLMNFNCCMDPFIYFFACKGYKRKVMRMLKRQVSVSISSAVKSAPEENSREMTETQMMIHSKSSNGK
MPTP inh – mitochondrial permeability transition pore inhibitors, primary screen, biochemical, isolated mouse mitochondria, absorbance. inhibition, % at 10 µM. AID 602449, 2012. Ca2+ swelling absorbance, 30 min. 1.4% of 360,000 active;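 active = inhibition of 50% or more, scaled per plate between neutral and stimulator controls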;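 note: 0% = DMSO wells given calcium and 100% = 1 mM EGTA wells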
EBI2 antag conf – EBI2 antagonist hit retest, beta-arrestin, confirmation, cell-based, single concentration, luminescence, 7a,25-OHC stimulation; shares compounds with EBI2 block; 7a,25-OHC antagonism; inhibition, % at 5 µM; 29% of 2,400 active;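 active = inhibition of at least 50%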
EBI2 ag – EBI2 agonist activity of antagonist hits, confirmation, counter-screen for EBI2 antagonist project, cell-based, single concentration, agonist mode, luminescence; activation, % at 5 µM; shares compounds with EBI2 block; EBI2-expressing cells, 60 min; 0% vehicle, 100% 7α,25-dihydroxycholesterol control; AID 652000, 2013; 2,400 tested, under 10 active;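 active = activation of at least 50%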
bGal cs – E. coli beta-galactosidase enzyme inhibition, confirmation, counter-screen for EBI2 antagonist project, biochemical, luminescence, single concentration; purified beta-galactosidase, luminescent Galacton Star, 15 min; shares compounds with EBI2 block; 1% of 2,400 active; inhibition, % at 5 µM;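 active = replicate-average signal at least 3 plate SD below neutral wells, shown as high inhibition, flagging enzyme-inhibiting false positives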;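 note: 0% = DMSO wells with enzyme and 100% = wells lacking enzyme; higher means stronger loss of beta-gal luminescence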
Starred values were filed as active, the others as inactive; · = no result given. The list is not random: actives were taken first. Their share in the collection is about 4.4%.

SMILES	SENP1 inh	NR3A LBD binder	EBI2 block	MPTP inh	EBI2 antag conf	EBI2 ag	bGal cs
COc1cc(NC(=O)c2cc([N+](=O)[O-])ccc2N2CCOCC2)ccc1NC(=O)c1ccco1	-2	1	55*	0	7	-1	-4
O=C1CN(C(=O)CSc2nc(-c3ccccc3)cs2)c2ccccc2N1	-3	0	-6	0	·	·	·
C=CCOc1ccc(/C=C2\SC(N3CCCCC3)=NC2=O)cc1	-1	2	57*	1	43	1	9
CN(Cc1ccccc1)C1CCNCC1	2	2	-16	0	·	·	·
COc1ccc(CC(N)c2csc(NC(=O)Nc3ccccc3C(C)C)n2)cc1 (centres undefined)	0	·	-12	4	·	·	·
CC(=O)N1CCOc2ccc(S(=O)(=O)N3CCC(C(=O)NCc4ccccc4)CC3)cc21	0	4	65*	-2	50	0	-14
Cc1cc(Oc2nc3ccccn3c(=O)c2/C=C(\C#N)C(=O)NC2CCS(=O)(=O)C2)ccc1Cl (centres undefined)	-23	2	49*	-1	66*	-1	-14
CC1CC(CN)CC(CO)C1 (centres undefined)	-2	1	2	1	·	·	·
CCc1ccc(CN2CCN(c3ncccn3)CC2)cc1	1	2	-3	0	·	·	·
Cc1ccsc1C(=O)N1CCC(N2CCC(C(=O)NCC3CCCO3)CC2)CC1 (centres undefined)	-23	-2	1	-5	·	·	·
Cc1ccc(OCCNC(=O)CCNS(=O)(=O)c2ccc3ccccc3c2)cc1	-1	1	47*	0	5	-1	-10
Cc1cc(C(C)(C)C)oc1C(=O)O	0	-2	2	2	·	·	·
CCN1C(=O)N(C)C(N(O)C(=O)NC)C1(C)C (centres undefined)	3	1	-6	-5	·	·	·
Cc1cccc(/C=N/NC(=O)c2cc(-c3cccnc3)nc3c2c(C)nn3-c2ccccc2)c1	-16	24*	43*	4	38	-1	-16
O=C1N=c2ccccc2=C1c1sc(NS(=O)(=O)c2ccccc2)nc1O	-5	-6	3	0	·	·	·
Cc1ccc(OCCC(=O)N2CCN(c3ccc(O)cc3)CC2)cc1	1	0	-15	3	·	·	·
CS(=O)(=O)N(CC(=O)N1CCCC1)c1ccccc1Br	-1	-1	-8	0	·	·	·
CC(=O)c1ccc(OCCCC(=O)N2CCN(S(=O)(=O)c3cccs3)CC2)cc1	-3	4	49*	0	48	-1	-14
Cc1ccc(CN(C)C(=O)CCNC(=O)c2ccc(Cl)cc2)o1	1	·	0	0	·	·	·
O=C(Nc1ccc(Oc2ccccc2)nc1)C1CCCCN1Cc1ccc(O)cc1 (centres undefined)	-2	·	86*	0	55*	-1	4
COc1ccc(-c2cc(=O)oc3cc4occ(C)c4cc23)cc1	-24	0	49*	0	33	0	6
CCN(CC(=O)NCc1ccc(F)cc1)C(=O)/C=C/c1ccc(OC)cc1	2	-3	62*	-2	57*	0	8
Cc1ccc2cccc(OCC(=O)NCCC3=CCCCC3)c2n1	-1	1	48*	-2	24	1	2
COc1ccc(-c2noc(N3CCC(C(=O)NCc4ccc(Cl)cc4)CC3)n2)cc1	2	0	47*	-1	14	-2	-15
COCCCNC(=S)Nc1cccc2ncccc12	-2	0	-10	2	·	·	·
SMILES	SENP1 inh	NR3A LBD binder	EBI2 block	MPTP inh	EBI2 antag conf	EBI2 ag	bGal cs
Cc1ccc(CNC(=O)C2CCN(C(=O)Nc3ccc(C)cc3)CC2)cc1	1	-3	62*	-1	29	0	10
O=C(CSc1nnc2ccc(-c3cccnc3)nn12)Nc1ccccc1	-2	2	-5	1	·	·	·
CSc1ccc(/C=N/NC(=O)CN2CCN(Cc3ccc(C)cc3)CC2)cc1	0	-1	45*	1	36	1	6
COc1ccc(Br)cc1CN(C)C(C)C(=O)Nc1cc([N+](=O)[O-])ccc1OC (centres undefined)	3	-2	40*	7	13	1	0
COc1ccc(S(=O)(=O)N2CCN(CC(=O)NC(Cc3ccccc3)C(C)=O)CC2)cc1 (centres undefined)	1	0	-7	-1	·	·	·
O=C(COC(=O)C1COc2ccccc2O1)Nc1ccc(Cl)cc1 (centres undefined)	4	-5	0	-2	·	·	·
CCC(Oc1ccccc1)C(=O)Nc1ccccc1C(=O)N1CCCCC1 (centres undefined)	2	10	6	-1	·	·	·
CC(C)CCn1cnc2c1c(=O)[nH]c(=O)n2Cc1ccccc1	0	-1	4	1	·	·	·
CCOC(=O)Cc1csc(NC(=O)/C=C/c2ccc(OC)cc2)n1	2	-1	46*	1	19	1	3
C/C(=N\O)c1ccco1	0	1	-2	-1	·	·	·
CCCCCN(C(=O)CCC(=O)OCC(=O)NCCc1ccccc1)c1c(N)n(CCCC)c(=O)[nH]c1=O	0	·	-2	0	·	·	·
O=C(N/N=C/c1cccc2nccnc12)c1ccccc1O	3	1	-6	0	·	·	·
O=C(NCCOc1ccccc1)C(c1ccccc1)c1ccccc1	6	-2	53*	-1	44	-1	-16
COc1ccc(CCNC(=O)c2cccc(C(=O)NCCc3ccc(OC)cc3)n2)cc1	3	1	50*	5	38	0	-23
CCN(CC)c1ccc(/C=C/C(=O)c2ccc(Br)cc2)cc1	-25	3	37	4	·	·	·
O=c1nc(-c2ccccc2)n(-c2ccccc2)[nH]1	-1	3	0	0	·	·	·
CCN(CC(=O)Nc1c(F)cccc1F)C(=O)/C=C/c1ccc(C)cc1	1	-1	94*	-2	80*	-1	-6
